Hits are enriched below; roughly 1.4% of the tested compounds scored in any of these assays.
Tn7 DDE FP = inhibitors of Tn7 peptide binding to human fibrin DD(E). inhibition, % at 8.3 µM. 370,000 compounds, 0.13% hits. FP displacement of FITC-Tn7 peptide from fibrin DD(E); 0% = median of compound wells per plate;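 active = inhibition above the mean of compounds falling within the control limits plus 3 SD of them, cut at about 14% in these data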
Target sequence (P02675 whole entry, looked up): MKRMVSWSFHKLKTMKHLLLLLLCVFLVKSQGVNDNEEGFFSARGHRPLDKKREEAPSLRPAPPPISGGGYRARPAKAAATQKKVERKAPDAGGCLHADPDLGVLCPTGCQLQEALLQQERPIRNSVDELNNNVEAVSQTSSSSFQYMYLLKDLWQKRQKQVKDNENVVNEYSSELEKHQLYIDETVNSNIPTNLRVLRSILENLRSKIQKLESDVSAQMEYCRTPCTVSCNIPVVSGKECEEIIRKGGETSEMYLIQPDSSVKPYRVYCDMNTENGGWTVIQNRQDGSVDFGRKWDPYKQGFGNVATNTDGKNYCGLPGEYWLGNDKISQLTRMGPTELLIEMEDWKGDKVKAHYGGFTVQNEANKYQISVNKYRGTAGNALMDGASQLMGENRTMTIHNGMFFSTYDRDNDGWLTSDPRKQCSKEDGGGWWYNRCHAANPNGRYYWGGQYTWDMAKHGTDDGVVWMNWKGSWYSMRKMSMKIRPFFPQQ
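Assay system: human fibrin DD(E). Input: DD(E) 2 µM final. Medium: Tris buffer with calcium and detergent, pH 7.8. Compound dosing: single point at 8.3 µM. Timing: 10 min plus 3 h, room temperature. Technique: fluorescence polarization of the labelled Tn7 tracer. Read-out: percent inhibition. Replicates: singlicate testing.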
CAL PDZ FP-1 = blocks peptide binding to human CAL PDZ domain; Q9HD26; purified CAL PDZ, TMR-peptide fluorescence polarization, 1 h; inhibition, % at 20 µM; 330,000 compounds, 0.02% hits;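 active = highest replicate inhibition of at least 40%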
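Material: tagged CAL PDZ protein CerCALP, purified; buffer or medium: sodium phosphate/NaCl buffer pH 7.4 with TCEP, IgG, Thesit; also added: fluorescent TMR peptide probe; schedule: 1 h incubation at room temperature before polarization reading; technique: fluorescence polarization from S- and P-plane intensities, G-factor corrected; control set: unlabelled peptide and DMSO controls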
CAL PDZ FP-2 = CAL PDZ (human) peptide binding inhibition. 300,000 compounds, 0.92% hits. inhibition, % at 24.9 µM. purified CAL PDZ, TMR-peptide fluorescence polarization, 1 h. AID 602252;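 active = mean inhibition of at least 30% with at least half of replicates also reaching 30%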
Tn6 DDE FP = disrupts Tn6 cyclic peptide binding to fibrin D-Dimer-E complex; Fibrin DD(E) TRITC-Tn6 fluorescence polarization displacement; inhibition, % at 8.3 µM; 370,000 compounds, 0.21% hits;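 active = inhibition above a per-campaign cutoff: mean of compounds within control limits plus 3 SD, cut at about 15% in these data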
Arrestin-AP2 inh = blocks beta-arrestin peptide binding to AP2 adaptin; inhibition, % at 10 µM; FITC-arrestin peptide / GST-AP2 beads, flow cytometry; AP2 beta2 appendage carries R879A mutation; 340,000 compounds, 0.31% hits;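 active = inhibition above a set limit, near 3 SD of compounds lacking own fluorescence, cut at about 54% in these data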
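System: GST-AP2 R879A glutathione beads | Also added: FITC-arrestin peptide, 50 nM | Times: 12 min plus 1 h, RT | Signal: Bead flow cytometry, FITC channel | Buffer or medium: PBS with 0.05% Tween 20 and 0.1% BSA | Read-out basis: Percent drop in bead-associated FITC signal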
Hits are given with their value; – = inactive; · = no result given; + = active, no number.

SMILES | Tn7 DDE FP | CAL PDZ FP-1 | CAL PDZ FP-2 | Tn6 DDE FP | Arrestin-AP2 inh
COc1ccc(OC)c(NC(=O)NNC(=O)CCCOc2ccc(Cl)cc2C)c1 | – | – | 48 | – | –
C=CCOc1ccc(Oc2cc(C)nc(SC)n2)nn1 | – | · | 43 | – | –
O=C(Nc1cccc2[nH]ncc12)NS(=O)(=O)c1ccccc1 | – | – | – | 60 | –
O=C(CNS(=O)(=O)c1ccc(F)cc1)N1CCN(c2ccccn2)CC1 | – | · | · | – | ·
COCCNC(=O)c1onc(CSc2ccc(F)cc2)c1C(=O)NCCOC | – | – | 31 | – | –
COc1ccc(CN2C[C@H](COCc3ccccc3)Oc3cccc(F)c3S2(=O)=O)cc1 | – | · | · | – | ·
Cc1ccc(CNS(=O)(=O)c2ccc3c(c2)CCN3C(=O)CCCC(=O)O)cc1 | – | – | 34 | – | –
COCCCNC(=O)C[C@H]1C[C@@]2(C(=O)OC)C(=C[C@H](COCc3ccccc3)O[C@@H]2C)N(Cc2cccc3ccccc23)C1=O | – | · | · | – | ·
Cc1cc(Br)ccc1OCCCN1CCC(C(O)(c2ccccc2)c2ccccc2)CC1 | – | · | · | – | ·
COc1ccc(NC(=O)N2CCN(S(C)(=O)=O)CC2)c(OC)c1 | – | – | 38 | – | –
O=C(CCN1CCCCO1)N1CCCC(Nc2ccc(F)c(F)c2)C1 (stereo not given) | – | – | – | – | –
COc1ccc(OC)c(NC(=O)CCC(=O)N(Cc2ccc(OC)c(OC)c2)c2nccs2)c1 | – | – | – | – | –
CCC(CC)C1C(C#N)=C(N)SC(N)=C1C#N | – | – | – | – | –
CS(=O)(=O)c1ccc(OC[C@@H](O)CN2CCC(C(O)(c3ccccc3)c3ccccc3)CC2)cc1 | – | · | · | – | ·
CCOC(=O)c1c(/N=C/C2C(=O)CC(C)(C)CC2=O)sc2c1CCCC2 | – | – | 79 | – | –
CCOc1ccc2nc(NC(=O)CS(=O)(=O)c3ccc(C)cc3)sc2c1 | – | – | – | – | –
Cc1nonc1NC(=O)CSc1nnc(-c2ccoc2C)n1CC(C)C | – | · | 177 | – | –
O=C(NCC(c1ccccc1)c1ccccc1)[C@H](Cc1ccccc1)NC1(C(=O)NC2CCCCC2)CCC1 | – | · | · | – | ·
CCC(=O)N1CCc2cc(S(=O)(=O)NCCC(=O)NCc3ccc(F)cc3)ccc21 | – | – | 37 | – | –
COC(=O)/C=C/COc1ccccc1[N+](=O)[O-] | – | – | 35 | – | –
CCn1cc(/C=N\NC(=O)c2csc3ccccc23)c(C)n1 | – | · | 32 | – | –
c1ccc2c(c1)SCc1nnc(-c3ccncc3)n1-2 | – | – | 96 | – | –
Cc1c(C(=O)O)c(O)cc2c1C(=O)c1c(O)c([C@@H]3O[C@H](CO)[C@@H](O)[C@H](O)[C@H]3O)c(O)c(O)c1C2=O | – | – | – | 18 | –
Clc1cccc(C2Nc3cccc4cccc(c34)N2)c1 | – | – | – | – | 55
Cc1nn2c(NCCCN(C)C)c3c(nc2c1-c1ccccc1)CCCC3 | – | – | + | – | –
SMILES | Tn7 DDE FP | CAL PDZ FP-1 | CAL PDZ FP-2 | Tn6 DDE FP | Arrestin-AP2 inh
c1cc2c3c(cccc3c1)C(N1CCCCCC1)=N2 | – | – | – | – | –
COC(=O)[C@]12C[C@H](CC(=O)NCc3ccc(OC)c(OC)c3)C(=O)N(Cc3cccc4ccccc34)C1=C[C@H](C1CCCC1)O[C@@H]2C | – | · | · | – | ·
CN(C)CCCNC1CS(=O)(=O)CC1O (stereo not given) | – | – | – | – | –
CC(C)(C(=O)Nc1nccs1)c1ccccc1 | – | – | 66 | – | –
O=C(NCc1cccs1)C1CCCN1S(=O)(=O)c1ccccc1F (stereo not given) | – | · | 86 | – | –
COc1ccc(C(CNC(=O)c2ccc(S(=O)(=O)N(C)C)cc2)N(C)C)cc1 (stereo not given) | – | – | – | – | –
C(#CC1=CCCCC1)CNCC1CC1 | – | · | · | – | ·
COc1ccc(C(=O)Nc2ccc(S(=O)(=O)Nc3nccc(C)n3)cc2)cc1OC | – | – | 50 | – | –
CN(C(=O)c1cccc(NC(=O)c2ccccc2)c1)C1CCCCC1 | – | – | 48 | – | –
COCC1CCN(C(=O)c2ccc3oc(CCCc4ccccc4)nc3c2)C1 (stereo not given) | – | + | – | – | –
Cc1ccc(NC(=O)Cc2ccc(OC(F)F)cc2)c(S(=O)(=O)N2CCOCC2)c1 | – | · | · | – | ·
COC(=O)[C@]12C[C@H](CC(=O)NCCC(C)C)C(=O)N(Cc3ccc(Cl)cc3Cl)C1=C[C@H](C(C)(C)C)O[C@@H]2C | – | · | · | – | ·
O=S(=O)(c1ccc(F)cc1)n1c(CN2CCOCC2)nc2ccccc21 | – | · | · | – | ·
O[C@H](COc1ccc(C(F)(F)F)cc1)CN1CCC(C(O)(c2ccccc2)c2ccccc2)CC1 | – | · | · | – | ·
Cc1ccc(NC(=O)CN(C)C(=O)c2ccc3[nH]c4c(c3c2)CC(C)CC4)cc1 (stereo not given) | – | – | 74 | – | –
CSc1ccccc1C(=O)Nc1ccc2c(c1)CCC2 | – | – | 68 | – | –
CCC(C)(C)C(=O)N1CCc2cc(S(=O)(=O)N(C)Cc3ccco3)ccc21 | – | · | · | – | ·
COc1ccc(NC(=O)NNC(=O)COc2ccc(Cl)cc2C)cc1OC | – | – | – | – | –
CCCn1c(-c2ccc(OC)cc2)nc2ccccc21 | – | – | – | – | –
CCCCC(=O)Nc1ccc2c(c1)oc1ccccc12 | – | – | 56 | – | –
O=C(CSc1nnc(-c2ccccc2)n1Cc1ccco1)Nc1ccc(Oc2ccccc2)cc1 | – | · | · | – | ·
CC(C)Sc1nnc(SCC(=O)NCCCN2CCCC2=O)s1 | – | – | 44 | – | –
C=CCN(CC#Cc1ccccc1)Cc1ccc(OC)cc1OC | – | · | · | – | ·
C#CCNC(=O)C[C@H]1C(=O)N(Cc2ccc(OC)cc2)C2=CCCCC[C@@]21C(=O)OC | – | · | · | – | ·
C[C@]12C=CC(=O)C=C1CCC1C2CC[C@@]2(C)C1CCC21OCCO1 (stereo not given in full) | – | – | 102 | – | –
SMILES | Tn7 DDE FP | CAL PDZ FP-1 | CAL PDZ FP-2 | Tn6 DDE FP | Arrestin-AP2 inh
COC(=O)c1c(C)nc2nonc2c1N | – | – | 172 | – | –
CC(=O)N1CCc2cc(S(=O)(=O)NCC(=O)NCc3ccc(Cl)cc3)ccc21 | – | – | + | – | –
CC(=O)C1=C(C)NC(=S)NC1c1cc([N+](=O)[O-])ccc1O (stereo not given) | – | – | 64 | – | –
O=c1[nH]c(Cc2ccccc2)nc2c1oc1ccccc12 | – | – | – | – | –
COc1ccc(NC(=O)n2ncc3c(C)cccc32)cc1OC | – | – | – | – | –
N=C1/C(=C\c2ccc(-c3ccc(C(=O)O)cc3)o2)C(=O)N=C2SC=C(c3ccccc3)N12 | – | – | 78 | – | –
CN1C(=O)c2cc(NC(=O)Nc3ccccc3)ccc2OC[C@H]2O[C@@H](CC(=O)NCc3ccc(-c4ccccc4)cc3)CC[C@@H]21 | – | · | · | – | ·
COc1cccc(O[C@H]2C=C[C@@H](c3ccccc3)O[C@@H]2CO)c1 | – | · | · | – | ·
O=C(NCCCN1CCCC1=O)c1cc2nc(-c3ccco3)cc(C(F)(F)F)n2n1 | – | – | 58 | – | –
O=C(NCCc1cccnc1)C1CCC(=O)N(Cc2cccc(C(F)(F)F)c2)C1 (stereo not given) | – | – | – | – | –
CCCCOCCCNC(=O)C[C@H]1C[C@@]2(C(=O)OC)C(=C[C@H](C(C)(C)C)O[C@@H]2C)N(Cc2cccc3ccccc23)C1=O | – | · | · | – | ·

Compound activity (PubChem)
